These results are taken from ChEMBL document CHEMBL1156698, “Syntheses of tetrahydroisoquinoline derivatives that inhibit NO production in activated BV-2 microglial cells” (Eur J Med Chem, 2008).

Holding throughout (assay type): functional
Common to all, as to design: scale not given: the % may be the effect or the level left

For assay [1], the system named is BV-2. Description: Inhibition of LPS-induced NO production in mouse BV2 microglia cells assessed as nitrite levels at 100 uM relative to untreated control. The essentials:
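BV-2 microglia seeded 2 × 10^5 cells/well in 24-well plates. After 24 h, fresh medium with LPS ([…]) and compound in DMSO added at the same time. After 24 h, nitrite in the medium measured by Griess reaction (sulfanilamide, naphthylethylenediamine, H3PO4) with absorbance at 540 nm. Given as % of LPS-activated cells.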

For assay [2], the system named is BV-2. Description: Inhibition of LPS-induced tetrahydrobiopterin production in mouse BV2 microglia cells assessed as tetrahydrobiopterin levels at 60 uM relative to untreated control. The essentials: (§1)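 BV-2 cells in 24-well plates (2 × 10^5/well) stimulated with LPS ([…]) in fresh medium together with compound in DMSO for 24 h. Medium was treated with phosphoric acid and acidic iodine (I2/KI in trichloroacetic acid) for 1 h in the dark. Oxidation stopped with ascorbic acid, then centrifuged and diluted. BH4 given as % of LPS-activated cells.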

The subject of assay [3] is BV-2. Nature of the assay: Inhibition of LPS-induced tetrahydrobiopterin production in mouse BV2 microglia cells assessed as tetrahydrobiopterin levels at 10 uM relative to untreated control. The essentials:
as §1

In assay [4] the test system is BV-2. Nature of the assay: Inhibition of LPS-induced tetrahydrobiopterin production in mouse BV2 microglia cells assessed as tetrahydrobiopterin levels at 100 uM relative to untreated control. In a few lines: as §1
In assay [5] the test system is BV-2. Description: Inhibition of LPS-induced tetrahydrobiopterin production in mouse BV2 microglia cells assessed as tetrahydrobiopterin levels at 30 uM relative to untreated control. In a few lines: as §1
The subject of assay [6] is BV-2. Nature of the assay: Inhibition of LPS-induced tetrahydrobiopterin production in mouse BV2 microglia cells assessed as tetrahydrobiopterin levels at 50 uM relative to untreated control. The essentials: as §1

For `CCCCN1CCc2cc(OC)c(O)cc2C1`, the Activity in the assay on BV-2 [1] worked out at 111%.
Turning to `COc1cc2c(cc1O)C(C)N(C(C)=O)CC2` (stereo not given), the Activity in the assay with BV-2 [1] amounted to 40%; in the assay on BV-2 [2], 59%; in the assay on BV-2 [3], 99%; in the assay with BV-2 [4], 52%; in the assay on BV-2 [5] it was 59%.
For the compound `COc1cc2c(cc1O)C(C(C)C)N(C(C)=O)CC2` (stereo not given), the Activity in the assay on BV-2 [1] is on record as 39%.
In the case of `CCC(=O)N1CCc2cc(OC)c(O)cc2C1`, the Activity with BV-2 [1] worked out at 36%; in the assay on BV-2 [2], 72%; in the assay with BV-2 [3] it was 86%; in the assay with BV-2 [4], 51%.
As for `COc1cc2c(cc1O)C(c1ccccc1)N(C(C)=O)CC2` (stereo not given), the Activity in the assay with BV-2 [1] is 51%.
On to `CCCN1CCc2cc(OC)c(O)cc2C1`, for which the Activity in the assay on BV-2 [1] came to 82%.
Turning to `CCCC(=O)N1CCc2cc(OC)c(O)cc2C1`, in the assay on BV-2 [1], the Activity amounted to 74%.
Still for that read-out and setting: to `COc1cc2c(cc1O)C(CC(C)C)N(C(C)=O)CC2` (stereo not given) belongs 113%.
Turning to `COc1cc2c(cc1O)C(Cc1ccccc1)N(C(C)=O)CC2` (stereo not given), in the assay on BV-2 [1], the Activity is listed as 96%.
The same measure, in the same setting: to `COc1cc2c(cc1O)C(C1CCC1)N(C(C)=O)CC2` (stereo not given) belongs 69%; to `CCCC1c2cc(O)c(OC)cc2CCN1C(C)=O` (stereo not given), 84%.
The same measure, in the same setting: to `COc1cc2c(cc1O)CN(C(=O)C(C)C)CC2` belongs 82%; to `COc1cc2c(cc1O)CN(C(=O)CC(C)C)CC2`, 90%.
As to `CCC1c2cc(O)c(OC)cc2CCN1C(C)=O` (stereo not given), the Activity in the assay on BV-2 [1] is on record as 50%.
As to `COc1cc2c(cc1O)CN(C(C)=O)CC2`, the Activity with BV-2 [1] was 46%; in the assay with BV-2 [6], 79%; with BV-2 [4], 55%.
On to `COc1cc2c(cc1O)CN(CC1CCCCC1)CC2`, for which the Activity in the assay on BV-2 [1] was found to be 63%.
In the case of `COc1cc2c(cc1O)C(C1CC1)N(C(C)=O)CC2` (stereo not given), in the assay on BV-2 [1], the Activity came to 60%.
Take `COc1cc2c(cc1O)CN(C(=O)C1CCCCC1)CC2`: the Activity was 64% in the assay on BV-2 [1], 71% in the assay on BV-2 [2], 63% in the assay with BV-2 [4] and 95% in the assay on BV-2 [5].
